Tested on: MS2 coat protein
Test: apparent Kd, MS2 coat protein; higher = weaker binding; RNA-MaP array; FMN 200 µM where present
Procedure, shortened: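 Designs were transcribed by stalled E. coli RNA polymerase on Illumina sequencing-chip clusters. They were titrated with SNAP-549-labelled MS2 coat protein from 0.7 or 1.5 nM, doubling to 3 µM, in 100 mM Tris-HCl pH 7.5, 80 mM KCl, 4 mM MgCl2, BSA, DTT, yeast tRNA and Tween-20, without and then with constant ligand. The apparent Kd is the median of filtered per-cluster fits after normalisation of green signal to red-channel RNA signal and control-cluster median Fmax.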

[1] = designed as: OFF switch for flavin mononucleotide, no ligand
[2] = ligand present: flavin mononucleotide, designed as: OFF switch for flavin mononucleotide
[3] = designed as: ON switch for flavin mononucleotide, no ligand
[4] = ligand present: flavin mononucleotide, designed as: ON switch for flavin mononucleotide

Row | Sequence | apparent Kd [1] [nM] | apparent Kd [2] [nM] | apparent Kd [3] [nM] | apparent Kd [4] [nM]
1 | UGUAUGGACAGAGGAUAUACGGAUAGGAUCUACUAUCAAACAAGUCCUACAUGAGGAUCACCCAUGUAGAAGGCUGUCCAUACU | 16.4 | 22.7 |  | 
2 | UGUAUGGACAGAGGAUAUACGGCUAGGAGAUACUAGCCACUAUUCCUCACAUGAGGAUCACCCAUGUAGAAGGCUGUCCAUACU | 17.2 | 120 |  | 
3 | UGUAUGUAGGAGAAGGAGGACUUCAUGAGGAUCACCCAUGUGUUAGGACUUAGGAUAUUUGACGACAUGAGGAUCACCCAUGUG |  |  | 58.3 | 49.6
4 | UGUAUUAACGGAGGAUAUCGAUAUCAAACAUGAGGAUCACCCAUGUUGAGGAUCACCCAUGUCCACGAGAAGGCCGGCGUACUC |  |  | 30.3 | 30
5 | UGUAUUAACGGAGGAUAUCGAUAUCAAACAUGAGGAUCACCCAUGUUGAGGAUCACCCAUGUCCAUGAGAAGGCCGGCGUACUC |  |  | 41.8 | 32.9
6 | UGUAUUAACGGAGGAUAUCGAUAUCAAACAUGAGGAUCACCCAUGUUGAGGAUCACCCAUGUCCAUGAGAAGGCCGGCGUACUU |  |  | 36.2 | 29.4
7 | UGUCAAAAUGAAGGAUAUCUAAGCAUAAACCAUAGAGAAGGUCAAUAGUACAUGAGGAUCACCCAUGUUAGAAUAGAUGGGUUA | 99.9 | 155 |  | 
8 | UGUCGGAACAGAGGAUAUUACAUGAGGAUCACCCAUGUAUGAACCAAUAGCUGGAAACAGCAAUGUAAGAAGGCUGCUCCGACA | 11.9 | 147 |  | 
9 | UGUCGGAGCAGAGGAUAUUACAUGAGGAUCACCCAUGUAUGAACCAAUAGCUGGAAACAGCAAUGUAAGAAGGCUGCUCAGACA | 11.9 | 137 |  | 
10 | UGUCGGAGCAGAGGAUAUUACAUGAGGAUCACCCAUGUAUGAACCAAUAGCUGGAAACAGGAAUGUAAGAAGGCUGCUCCGACA | 6.17 | 30.1 |  | 
11 | UGUCGGAGCAGAGGAUAUUACAUGAGGAUCACCCAUGUAUGAACCAAUAGCUGGACACAGCAAUGUAAGAAGGCUGCUCCGACA | 11.4 | 133 |  | 
12 | UGUCGGAGCAGAGGAUAUUACAUGAGGAUCACCCAUGUAUGAACCAAUCGCUGGAAACAGCAAUGUAAGAAGGCUGCUCCGACA | 10.3 | 73.7 |  | 
13 | UGUCGGAGCAGAGGAUAUUACAUGAGGAUCACCCAUGUAUGAACCGAUAGCUGGAAACAGCAAUGUAAGAAGGCUGCUCCGACA | 19 | 258 |  | 
14 | UGUCGGAGCAGAGGAUAUUACAUGAGGAUCACCCAUGUCUGAACCAAUAGCUGGAAACAGCAAUGUAAGAAGGCUGCUCCGACA | 154 | 432 |  | 
15 | UGUGCGUCAGGAUAUUCUAUUUAUUACAUGAGGAUCACCCAUGUGAAUGUACAAGGGUGUGAAGAAGGGACUUGUC | 686 | 526 |  | 
16 | UGUGCUGAAGGAUAUGCGUAAGCUCGGUGACGAGCAGAUCUACAUGAGGAUCACCCAUGUAGAAGGUCAGUACU | 16 | 18.4 |  | 
17 | UGUGUGAGACAGGAUAUGCCGGUUGAAUUGCUGGUAGAAGGGUCUACAUGAGGAUCACCCAUGUGGCCGGUUGG | 18.7 | 25.5 |  | 
18 | UGUUAAAUUGAUCCUGCAAGUACAUGAGGAUCACCCAUGUGCUAGGAUAUCGCGCAGCUAAAGACCGAGAAGGAGCACAAUGUA | 39.2 | 97.7 |  | 
19 | UGUUAAUAUCGAGGAUAUGUCUAGACACAUGAGGAUCACCCAUGUAUGUGUAUAGAAGGCGAUAUUAACAGCAUGUUACAUGCG |  |  | 37.2 | 17.4
20 | UGUUGGAGCGAGAAGGGACGAUGGGAAGCUGUAGGCUGGCACUGUAGACAUGAGGAUCACCCAUGUCAGGAUAUUGCCGAACUA | 5.83 | 7.71 |  | 
21 | UGUUGUAUUACAGGAUAUCUAGUAUUGUUAUUUAGAGAAGGGUAUUCACAUGAGGAUCACCCAUGUAUAUACGAGGAAGUUGUG |  |  | 38.4 | 41.4
22 | UGUUGUAUUACAGGAUAUCUAUUAGAUUUAUUUAGAGAAGGGUAUUCACAUGAGGAUCACCCAUGUAUAUACGAGGAAGUUGUG |  |  | 57 | 58.6
23 | UGUUGUAUUACAGGAUAUCUAUUAUUUUUAGUUAGAGAAGGGUAUUCACAUGAGGAUCACCCAUGUAUAUACGAGGAAGUUGUG |  |  | 43.5 | 44.3
24 | UGUUGUAUUACAGGAUAUCUAUUGGUUUUAUUUAGAGAAGGGUAUUCACAUGAGGAUCACCCAUGUAUAUACGAGGAAGUUGUG |  |  | 60.5 | 66.9
25 | UGUUUAUAUGAAGGAUAUACUUAACAUGAGGAUCACCCAUGUGGUGUUGUGAGUGAGUGAGUUUAGUAGAAGGUCAAUUAUUUU | 286 | 643 |  | 
26 | UUAAAUCAUGUAGGAUAUGCAUGGCGAAGCUACGCAGAAGGACAUGAGGAUCACCCAUGUUAUAGCGUCCGAAUAAGGAUGCAA | 90.7 | 199 |  | 
27 | UUAAAUCAUGUAGGAUAUGCAUGGCGAAGCUACGCAGAAGGACAUGAGGAUCACCCAUGUUAUAGCGUCUGGAAACAGAUGCAA | 101 | 177 |  | 

Row | Sequence | apparent Kd [1] [nM] | apparent Kd [2] [nM] | apparent Kd [3] [nM] | apparent Kd [4] [nM]
28 | UUAAAUCAUGUAGGAUAUGCAUGGCGAAGCUACGCAGAAGGACAUGAGGAUCACCCAUGUUAUAGCUACAGAGUUCUGUGGCAA | 102 | 233 |  | 
29 | UUAAAUCAUGUAGGAUAUGCAUGGCGAAGCUACGCAGAAGGACAUGAGGAUCACCCAUGUUAUAGCUACCAAGUUAGGUGGCAA | 99 | 190 |  | 
30 | UUAAAUCAUGUAGGAUAUGCAUGGCGAAGCUACGCAGAAGGACAUGAGGAUCACCCAUGUUCGAGCGUCUGAGUACAGAUGCAA | 19.1 | 59.8 |  | 
31 | UUAAAUCAUGUAGGAUAUGCAUGGCGAAGCUACGCAGAAGGACAUGAGGAUCACCCAUGUUCGAGGGUCUGAGUACAGAUCCAA | 23.6 | 123 |  | 
32 | UUAAAUCAUGUAGGAUAUGCAUGGCGAAGCUACGCAGAAGGACAUGAGGAUCACCCAUGUUCUAGCUACCGAGUACGGUGGCAA | 20.6 | 86.3 |  | 
33 | UUAACAUGAGGAUCACCCAUGUAUAGGGAGUUAACAAUUGGACAGGAUAUUGAAGAUGUAGAUAGCAAGAAGGGUCGGUAGUCU |  |  | 38.9 | 35.8
34 | UUAAUGAUGUUAGGAUAUACAUGAGGAAUCCUCGUAGAAGGAACAUGACAUGAGGAUCACCCAUGUAACGCUCCGUAGAGCGUA |  |  | 70.2 | 94.3
35 | UUAAUUAAUUAAUUGCAGAAACAUGAGGAUCACCCAUGUAUAUAGGAUAUCGUCAGGAAUACUGACGAGAAGGAUAUACACUGC | 23.4 | 32.5 |  | 
36 | UUAAUUAAUUAAUUGCAGAUUACAUGAGGAUCACCCAUGUAUAAGGAUAUCGUCAGGAAUACUGACGAGAAGGUAUACAACUGC | 20.3 | 25.4 |  | 
37 | UUAAUUAUACAAGGAUAUCUAUUGUAGUUUCGACAUACAUGAGGAUCACCCAUGUUAGUAUGUUUAGAGAAGGUGUAUUUUCAG |  |  | 28.1 | 25.2
38 | UUAAUUCUGAUUCUUGAAAUACAUGAGGAUCACCCAUGUUCACAGGAUAUUGAUUAUGGUAGUAACAAGAAGGGUGUAUCAUAU | 66 | 113 |  | 
39 | UUACAUACAAAGGUACAUGAGGAUCACCCAUGUUUGUUGGGAAGAAGGGUAACAGUACUACAUUUAUAGGAUAUUUCACAAAUA |  |  | 95.5 | 64
40 | UUACAUACAAAUGUACAUGAGGAUCACCCAUGUUUGUUGGGAAGAAGGGUAACAGUACUACACAUACAGGAUAUUUCACAAAUA |  |  | 54 | 34
41 | UUACCCUCAGUAAGGAUAUCUUUAUCUGCUGAUAUAGAGAAGGUACAUGAGGAUCACCCAUGUGCGAUUGGGCU | 116 | 282 |  | 
42 | UUACCUCAUGAGAAGGACAUGAGGAUCACCCAUGUAGGAUAUCGUGGAAGACAGGUAUUGAAUCUUCGGAUUCAAUACCUGUCU |  |  | 331 | 17.1
43 | UUACCUUAUGAGAAGGCGGUCAUGAAACAUGAUCGAGGAUAUCAUGUAAACAUGAGGAUCACCCAUGUAUGGGUAUUAUGGUAA |  |  | 395 | 53.7
44 | UUACCUUAUGAGAAGGCGGUCAUGAAACAUGAUCGAGGAUAUCAUGUAAACAUGAGGAUCACCCAUGUAUGGGUAUUAUGGUAG |  |  | 303 | 52
45 | UUACGUCACAUUUACAUGAGGAUCACCCAUGUCGAAAGACAUGAGGAUAUGCUACCUAAUUGGUAGCAGAAGGCAUGGACGUCG |  |  | 834 | 81.1
46 | UUACUAUAACAGAAGGGUAGAUAAUAUAUAAAUGCAGGAUAUGUUACAUGAGGAUCACCCAUGUUUCACCCACAUGAGGAUCAC | 27.9 | 55.4 |  | 
47 | UUACUCAUGUAAGGAUAUGCAGCCGAAACGGCUGCAGAAGGUACUAUAAUACAUGAGGAUCACCCAUGUAAAAUAAAUAAAGUC |  |  | 26.1 | 16.9
48 | UUACUCAUGUAAGGAUAUGCAGCCGAAGCGGCUGCAGAAGGUACUAUAAUACAUGAGGAUCACCCAUGUAAAAUAAAUAAAGUU |  |  | 20.4 | 16.3
49 | UUAGAAUUGCAAGGAUAUCUAAUUUAGAUAGUAAGAGAAGGUGCUUGAUAGUUACAUGAGGAUCACCCAUGUUUUUGGGUUUAU |  |  | 545 | 412
50 | UUAGAAUUGCAAGGAUAUCUAAUUUAGAUAGUAAGAGAAGGUGCUUUAUAGUUACAUGAGGAUCACCCAUGUUUUUUUGUUUAU |  |  | 35.1 | 27.3
51 | UUAGAGAAGGAGGAUAUGCUGUUCUGUCACGUAGCAGAAGGCCUUACAUGAGGAUCACCCAUGUUGAUCCCAGU | 618 | 576 |  | 
52 | UUAGCAUACCGAGGAUAUUCAUAUAAUAAAUAAACAUGAGGAUCACCCAUGUGGCGAAAGCCUAGGGAGAAGGCGGAAUGCUAA |  |  | 220 | 21.9
53 | UUAGGACGAAACAUGAGGAUCACCCAUGUGUUAUAAUUAAUAUAGGAUAUGUUUAUACUUUUUGGGCAGAAGGAUGAUAAUGCU |  |  | 19.7 | 15.4
54 | UUAGUCAUGUUAGGAUAUCCGAUGCGAAGCGUUGGAGAAGGAACAUGAGGAUCACCCAUGUUCUGCGUCUGAGUACAGAUGCUA | 29.6 | 123 |  | 

— the EternaBench riboswitch data
